High-throughput results from PubChem BioAssay.
Shown are actives, neighbours in structure and some others; about 1.3% of the full set was active somewhere.
DAGLB inhibitor = diacylglycerol lipase beta (human) inhibition; Q8NCG7; HEK293T DAGLB membrane lysate, EnzChek fluorogenic substrate; inhibition, % at 5.17 µM; 0.059% of 340,000 active; AID 504411; in the data active means inhibition above about 34%
Target sequence (Q8NCG7 whole entry, looked up): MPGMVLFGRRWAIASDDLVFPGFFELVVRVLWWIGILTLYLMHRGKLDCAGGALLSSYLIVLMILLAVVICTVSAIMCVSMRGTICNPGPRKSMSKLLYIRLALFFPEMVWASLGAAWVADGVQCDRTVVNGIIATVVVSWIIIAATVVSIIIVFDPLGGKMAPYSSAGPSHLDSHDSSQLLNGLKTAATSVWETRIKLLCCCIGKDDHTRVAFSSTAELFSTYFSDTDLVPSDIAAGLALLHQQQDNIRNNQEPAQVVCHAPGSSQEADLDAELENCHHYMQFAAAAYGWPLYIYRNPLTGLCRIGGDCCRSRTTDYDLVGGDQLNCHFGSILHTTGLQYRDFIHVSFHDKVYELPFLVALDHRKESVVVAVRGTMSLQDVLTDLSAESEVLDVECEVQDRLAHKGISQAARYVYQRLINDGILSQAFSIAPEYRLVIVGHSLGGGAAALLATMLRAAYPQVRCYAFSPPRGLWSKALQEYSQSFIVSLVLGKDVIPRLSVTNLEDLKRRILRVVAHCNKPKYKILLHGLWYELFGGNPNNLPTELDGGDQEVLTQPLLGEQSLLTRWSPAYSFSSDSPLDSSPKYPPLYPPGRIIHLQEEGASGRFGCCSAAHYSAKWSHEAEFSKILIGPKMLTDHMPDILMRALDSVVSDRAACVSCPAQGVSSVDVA
MT1-MMP act inh = inhibitors of human MT1-MMP activation; AID 651647; GFP/RFP ratio change, % at 20 µM; 0.061% of 360,000 active; HT1080 RFP-PRO-GFP cells, GFP/RFP ratio fluorescence, overnight; percent of plate control window, DMSO zero; P50281;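 active means GFP/RFP ratio change of at least 30% with cell ATP level not reduced by more than half and red fluorescence within 50% of control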
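Read-out: GFP/RFP fluorescence ratio; Test system: RFP-PRO-GFP reporter HT1080 cells; Compound dosing: single-point 20 µM compound, 1% DMSO; Times: overnight compound exposure at 37 °C.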
ANO1 activ = activators or potentiators of mouse TMEM16A chloride channel. Q8BHY3. HEK293 TMEM16A/YFP-H148Q/I152L, iodide quench fluorescence; hits give low values. B-score at 10 µM. 0.3% of 340,000 active;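 active means fluorescence-ratio B-score plate-corrected deviation score at least 3 library SD below zero, with starting fluorescence score within 5 deviations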;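 further: channel opened by trigger with iodide after compound preincubation; score built on the fluorescence ratio of max minus min over baseline; more negative score means more quench and so TMEM16A activation or potentiation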
ANO1 block = blocks the mouse calcium-activated chloride channel TMEM16A. Q8BHY3. HEK293 TMEM16A/YFP iodide influx fluorescence, ionomycin. normalized B-score (activity score, 25-100; higher = stronger inhibition) at 10 µM. 1.2% of 310,000 active. AID 588511;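 active means ratio plate-corrected score three or more library SD toward inhibition, starting fluorescence score within five deviations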;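 further: score derived from kinetic fluorescence span divided by baseline fluorescence per well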
Numbers stand for hits; . = inactive; / = no result shown.

SMILES	DAGLB inhibitor	MT1-MMP act inh	ANO1 activ	ANO1 block
COc1ccc(-c2n(Cc3ccccc3)c3ccccc3[n+]2Cc2ccccc2)cc1	.	.	.	25
CN(C)c1ccc2c(=O)cc[nH]c2c1	/	.	/	/
COc1ccc(C(O)c2nc(-c3cccc(O)c3)cs2)cc1 (stereo not given)	/	.	/	/
COc1ccc(S(=O)(=O)Nc2ccccc2C(=O)NCc2ccco2)cc1	.	.	.	.
O=C1CSc2ccc(S(=O)(=O)CCC(=O)NC3CCCCC3)cc2N1	.	.	.	.
COc1cc(/C=C2\C(=N)N3N=C(S(C)(=O)=O)SC3=NC2=O)ccc1OCCOc1ccccc1C	.	.	.	100
O=C(O)c1ccc(NC2=C(Cl)C(=O)c3ccccc3C2=O)cc1	.	.	.	100
Cc1ccc(S(=O)(=O)N2[C@H](c3cccc(Cl)c3)CC(=O)[C@@H]3CN(S(=O)(=O)c4ccccc4C)[C@H](c4ccc(Cl)cc4)C[C@@H]32)cc1	.	.	/	/
COc1ccc(Cc2noc(=O)[nH]2)cc1	.	.	/	/
CO/N=C/c1ccc(N2CCN(C(=O)c3ccc(Cl)cc3Cl)CC2)c([N+](=O)[O-])c1	.	.	.	100
Cc1csc2ncnc(N3CCN(S(=O)(=O)c4cccc(C(F)(F)F)c4)CC3)c12	.	.	.	100
Nc1nonc1C(=O)NCCNCc1ccccc1OCc1ccccc1F	.	.	.	.
Nc1[nH]c(C(=O)c2ccccc2)c(-c2cccc3ccccc23)c1C(=O)NCc1ccccc1	/	.	/	/
FC(F)(F)C1=NNC(c2ccc3ccccc3c2)=NN1	.	.	/	/
CO/N=C/c1ccc(N2CCN(C(=O)c3ccc(F)cc3)CC2)c([N+](=O)[O-])c1	.	.	.	100
COC(=O)CCCN1C(=O)NC(c2ccc(-c3ccccc3)cc2)C(C(=O)OCc2ccccc2)=C1C (stereo not given)	.	.	/	/
c1ccc(-c2nnc(N3CCN(c4ccccn4)CC3)c3ccccc23)cc1	.	.	.	.
O=C(C1CCN(S(=O)(=O)c2cccc3nsnc23)CC1)N1CC=C(c2ccccc2)CC1	.	.	.	25
COC(=O)[C@H](CC(C)C)NC(=O)CC[C@H]1O[C@@H](n2cc(C)c(=O)[nH]c2=O)C[C@@H]1O	/	.	/	/
C[C@@H]1CC[C@]2(C(=O)O)CC[C@]3(C)C(=CCC4[C@]56CC[C@@](O)(OC5)C(C)(C)C6CC[C@]43C)C2[C@H]1C (stereo not given in full)	.	.	.	100
Oc1ccccc1-c1cc(C(F)(F)C(F)F)nc(-c2ccccc2)n1	.	.	.	.
COc1ccc(Cc2nc(C(=O)Nc3ccc(Cl)cc3)cs2)cc1	.	.	.	100
COc1ccc2nc(C)cc(N3CCOCC3)c2c1	.	.	.	.
COc1ccc(CNC(=O)C[C@@H]2C=C[C@@H](NS(=O)(=O)c3cccc(OC)c3)[C@@H](CO)O2)cc1	/	.	/	/
O=C(NCCN1CCN(c2ccccc2F)CC1)C1CCCN(S(=O)(=O)c2cnc[nH]2)C1 (stereo not given)	.	.	-18	.
SMILES	DAGLB inhibitor	MT1-MMP act inh	ANO1 activ	ANO1 block
O=C(CCCSc1nnc(SCCCC(=O)c2ccc(F)cc2)s1)c1ccc(F)cc1	.	.	.	25
CC(=O)C1=C(O)C(=O)N(c2ccc(O)cc2)C1c1ccccc1 (stereo not given)	.	.	.	.
CN(Cc1ccccc1F)c1cc2c(c3c1ccn3C)C1CCC2C1 (stereo not given)	/	.	/	/
O=C(CN1c2cccc3cccc(c23)S1(=O)=O)Nc1ccccc1F	.	.	-7.79	.
Cc1ccc(/C=N/Nc2ncc(Cl)cc2Cl)s1	.	.	.	25
CC(Oc1cccc(Cl)c1)C(=O)Nc1ccccc1N1CCCCC1 (stereo not given)	.	.	.	.
Cc1cccc(C)c1NC(=O)C(c1ccnc2ccccc12)N1CCN(CCN(C)C)CC1 (stereo not given)	/	.	/	/
COc1ccc(NCC(=O)Nc2cccc(C(F)(F)F)c2)cc1S(=O)(=O)N1CCOCC1	.	.	.	/
COc1ccc(-c2cc(C(=O)N3CCc4ccccc4C3)no2)cc1OC	.	.	-6.4	.
CC1Oc2cc3oc4c(O)c(O)ccc4c(=O)c3c(O)c2C1(C)C (stereo not given)	.	.	.	100
CCN1CCN(C(=O)C(Cc2ccccc2)NC(=O)c2ccc(Cl)c(S(=O)(=O)N(C)C)c2)CC1 (stereo not given)	.	.	-46	/
C=C(C)CSc1nnc2[nH]c(=O)cc(N)n12	.	.	-6.4	.
CC(=O)c1cccc(-c2ccnc3c2CC(C(=O)Nc2cccc(C(F)(F)F)c2)O3)c1 (stereo not given)	/	.	/	/
O=c1c2c(-c3ccccc3)csc2ncn1/N=C/c1cccc([N+](=O)[O-])c1O	.	.	.	25
Clc1ccc(OCCCN2CCCCC2)c(Br)c1	.	.	-14	.
C/C(=N\Nc1nc(C)c(C)s1)c1ccc([N+](=O)[O-])cc1	.	.	-20.7	.
Cc1cc(C)c2nc(Nc3nc(CSc4nc5ccccc5[nH]4)cc(=O)[nH]3)nc(C)c2c1	.	.	-6.4	/
CCC(=O)c1ccc(N2CCN(C(=O)c3ccc(F)cc3)CC2)c(F)c1	.	.	.	25
CCOC(=O)C1=C(C)N=c2s/c(=C\c3ccc(O)c([N+](=O)[O-])c3)c(=O)n2C1c1ccccc1OC (stereo not given)	.	.	.	100
CC1CCC(NC(=O)Cn2cnc3sccc3c2=O)CC1 (stereo not given)	.	.	-4.8	/
N#CC(C#N)=C(Nc1ccc(F)cc1)SCc1cccc(Br)c1	.	.	.	100
COc1cccc(CN(C(=O)c2ccc([N+](=O)[O-])cc2)C2CCS(=O)(=O)C2)c1 (stereo not given)	.	.	.	.
Cc1cc(OCC(=O)NNC(=S)NC(=O)c2ccc(Br)o2)ccc1Cl	.	.	-4.6	25
COc1cccc(N2CCN(c3ncnc4c3[nH]c3ccccc34)CC2C)c1 (stereo not given)	/	/	/	100
COc1ccccc1CN1CC(C(=O)NCCCCc2ccccn2)CCC1=O (stereo not given)	.	.	/	/
Cc1cc(=O)[nH]c2c1c(C)nn2-c1ccccc1	.	.	.	.
Cc1cccc(CSC(=N)N)c1	.	.	.	.
CC(C)CC(=O)Nc1nnc(S(=O)(=O)N(C)Cc2ccco2)s1	.	.	.	.
COCCCNC(=O)CC1C[C@H](C(=O)N2CCOCC2)[C@@]2(C)c3[nH]c4ccc(OC)cc4c3CCN2C1=O (stereo not given in full)	.	.	/	/
